Reference: ChEMBL document CHEMBL4130549, “Synthesis and bioactivities study of new antibacterial peptide mimics: The dialkyl cationic amphiphiles” (Eur J Med Chem, 2018)
Active and inactive are the calls of the source. The calls are words filed in the database; no cut-off is given here.

What was measured:
[1] = tested on: Escherichia coli; experiment: Induction of outer membrane permeabilization in Escherichia coli ATCC 25922 at 20 ug/ml measured every 2 mins for 12 mins by NPN staining based fluorescence assay; type: functional, organism-based
Method in brief: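 Mid-log E. coli (~10^8 CFU/mL) in black plates pre-incubated about 40 min with NPN (10 µM, 50 µL). Baseline read 8 min (ex 350/em 420 nm), then compound added to 20 µg/mL final and fluorescence followed every 2 min for 12 min. Water-treated control.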

[2] = tested on: Enterobacteriaceae; experiment: Antibacterial activity against NDM-1-producing Enterobacteriaceae after 16 to 20 hrs by broth microdilution method; type: functional
Method in brief: (§1)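 Broth microdilution per CLSI in cation-adjusted Mueller-Hinton broth; 4-6 h cultures (~10⁸ CFU/mL) diluted to ~10⁶ CFU/mL and mixed 1:1 with twofold dilutions of water-dissolved compound (256 to 0.5 µg/mL). Incubated 16-20 h at 37 °C; MIC read visually. Each concentration run in duplicate, whole experiment repeated at least twice. MRSA, KPC and NDM-1 strains were clinical isolates.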

[3] = tested on: Staphylococcus aureus; experiment: Antibacterial activity against methicillin-resistant Staphylococcus aureus isolate M1 after 16 to 20 hrs by broth microdilution method; type: functional
Method in brief: (§2)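 CLSI broth microdilution in cation-adjusted Mueller-Hinton broth. A 4-6 h culture was diluted to about 10⁶ CFU/mL and mixed 1:1 with twofold compound dilutions (256–0.5 µg/mL before mixing) prepared from aqueous stocks. Plates were incubated at 37 °C for 16-20 h. Each concentration was tested in duplicate, and the experiment was repeated at least twice.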

[4] = tested on: Klebsiella pneumoniae; experiment: Antibacterial activity against carbapenemase-producing Klebsiella pneumoniae isolate K1 after 16 to 20 hrs by broth microdilution method; type: functional; method in brief: as §1
[5] = tested on: Staphylococcus aureus; experiment: Antibacterial activity against methicillin-resistant Staphylococcus aureus isolate M10 after 16 to 20 hrs by broth microdilution method; type: functional; method in brief: as §2
[6] = tested on: Escherichia coli; experiment: Induction of inner membrane permeabilization in Escherichia coli ATCC 25922 at 20 ug/ml measured every 2 mins for 12 mins by propidium iodide staining based fluorescence assay; type: functional, organism-based
Method in brief: (§3)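 Mid-log cells (~10^8 CFU/mL) pre-incubated with propidium iodide (10 µM, 50 µL), 30 min for S. aureus and 40 min for E. coli. Fluorescence (ex 535/em 617 nm) read for 8 min, then compound added to 20 µg/mL final and monitored every 2 min for 12 min. Water-treated control.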

[7] = tested on: Staphylococcus aureus; experiment: Antibacterial activity against methicillin-resistant Staphylococcus aureus isolate M7 after 16 to 20 hrs by broth microdilution method; type: functional; method in brief: as §2
[8] = tested on: Enterobacteriaceae; experiment: Antibacterial activity against NDM-1-producing Enterobacteriaceae isolate N2 after 16 to 20 hrs by broth microdilution method; type: functional; method in brief: as §1
[9] = tested on: Klebsiella pneumoniae; experiment: Antibacterial activity against carbapenemase-producing Klebsiella pneumoniae isolate K4 after 16 to 20 hrs by broth microdilution method; type: functional; method in brief: as §1
[10] = Hemolytic activity in sheep RBC after 1 hr; type: ADME, cell-based, Ovis aries, Erythrocyte; conditions: sheep red blood cells (erythrocytes)
Method in brief: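 Sheep RBCs suspended at 5% in PBS; 150 µL added to 50 µL compound dilutions (5120 to 10 µg/mL series). Incubated 1 h at 37 °C, then centrifuged; supernatant absorbance read at 540 nm. Lysis (%) = (A−A0)/(Atotal−A0)×100, with untreated 5% RBC as A0 and 0.1% Triton X-100 as total.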

[11] = tested on: Enterobacteriaceae; experiment: Antibacterial activity against NDM-1-producing Enterobacteriaceae isolate N1 after 16 to 20 hrs by broth microdilution method; type: functional; method in brief: as §1
[12] = tested on: Enterobacteriaceae; experiment: Antibacterial activity against NDM-1-producing Enterobacteriaceae isolate N4 after 16 to 20 hrs by broth microdilution method; type: functional; method in brief: as §1
[13] = tested on: Klebsiella pneumoniae; experiment: Antibacterial activity against carbapenemase-producing Klebsiella pneumoniae isolate K9 after 16 to 20 hrs by broth microdilution method; type: functional; method in brief: as §1
[14] = tested on: Klebsiella pneumoniae; experiment: Antibacterial activity against carbapenemase-producing Klebsiella pneumoniae isolate K2 after 16 to 20 hrs by broth microdilution method; type: functional; method in brief: as §1
[15] = tested on: Klebsiella pneumoniae; experiment: Antibacterial activity against carbapenemase-producing Klebsiella pneumoniae after 16 to 20 hrs by broth microdilution method; type: functional; method in brief: as §1
[16] = tested on: Enterobacteriaceae; experiment: Antibacterial activity against NDM-1-producing Enterobacteriaceae isolate N9 after 16 to 20 hrs by broth microdilution method; type: functional; method in brief: as §1
[17] = tested on: Staphylococcus aureus; experiment: Antibacterial activity against methicillin-resistant Staphylococcus aureus after 16 to 20 hrs by broth microdilution method; type: functional; method in brief: as §2
[18] = tested on: Enterobacteriaceae; experiment: Antibacterial activity against NDM-1-producing Enterobacteriaceae isolate N10 after 16 to 20 hrs by broth microdilution method; type: functional; method in brief: as §1
[19] = tested on: Staphylococcus aureus; experiment: Antibacterial activity against methicillin-resistant Staphylococcus aureus isolate M8 after 16 to 20 hrs by broth microdilution method; type: functional; method in brief: as §2
[20] = tested on: Klebsiella pneumoniae; experiment: Antibacterial activity against carbapenemase-producing Klebsiella pneumoniae isolate K10 after 16 to 20 hrs by broth microdilution method; type: functional; method in brief: as §1
[21] = tested on: Klebsiella pneumoniae; experiment: Antibacterial activity against carbapenemase-producing Klebsiella pneumoniae isolate K5 after 16 to 20 hrs by broth microdilution method; type: functional; method in brief: as §1
[22] = tested on: Enterobacteriaceae; experiment: Antibacterial activity against NDM-1-producing Enterobacteriaceae isolate N7 after 16 to 20 hrs by broth microdilution method; type: functional; method in brief: as §1
[23] = tested on: Salmonella enterica; experiment: Antibacterial activity against Salmonella enterica after 16 to 20 hrs by broth microdilution method; type: functional; method in brief: as §1
[24] = tested on: Staphylococcus aureus; experiment: Antibacterial activity against methicillin-resistant Staphylococcus aureus isolate M4 after 16 to 20 hrs by broth microdilution method; type: functional; method in brief: as §2
[25] = tested on: Staphylococcus aureus; experiment: Antibacterial activity against methicillin-resistant Staphylococcus aureus isolate M9 after 16 to 20 hrs by broth microdilution method; type: functional; method in brief: as §2
[26] = tested on: Enterobacteriaceae; experiment: Antibacterial activity against NDM-1-producing Enterobacteriaceae isolate N5 after 16 to 20 hrs by broth microdilution method; type: functional; method in brief: as §1
[27] = tested on: Klebsiella pneumoniae; experiment: Antibacterial activity against carbapenemase-producing Klebsiella pneumoniae isolate K8 after 16 to 20 hrs by broth microdilution method; type: functional; method in brief: as §1
[28] = tested on: Enterobacteriaceae; experiment: Antibacterial activity against NDM-1-producing Enterobacteriaceae isolate N8 after 16 to 20 hrs by broth microdilution method; type: functional; method in brief: as §1
[29] = tested on: Staphylococcus aureus; experiment: Induction of inner membrane permeabilization in Staphylococcus aureus ATCC 29213 at 20 ug/ml measured every 2 mins for 12 mins by propidium iodide staining based fluorescence assay; type: functional, organism-based; method in brief: as §3
[30] = tested on: Staphylococcus aureus; experiment: Antibacterial activity against Staphylococcus aureus ATCC 29213 after 16 to 20 hrs by broth microdilution method; type: functional; method in brief: as §2
[31] = tested on: Enterobacteriaceae; experiment: Antibacterial activity against NDM-1-producing Enterobacteriaceae isolate N6 after 16 to 20 hrs by broth microdilution method; type: functional; method in brief: as §1
[32] = tested on: Klebsiella pneumoniae; experiment: Antibacterial activity against carbapenemase-producing Klebsiella pneumoniae isolate K7 after 16 to 20 hrs by broth microdilution method; type: functional; method in brief: as §1
[33] = tested on: Staphylococcus aureus; experiment: Antibacterial activity against methicillin-resistant Staphylococcus aureus isolate M2 after 16 to 20 hrs by broth microdilution method; type: functional; method in brief: as §2
[34] = tested on: Staphylococcus aureus; experiment: Induction of cytoplasmic membrane depolarization in Staphylococcus aureus ATCC 29213 at 20 ug/ml measured every 2 mins for 12 mins by diSC35 staining based fluorescence assay; type: functional, organism-based
Method in brief: (§4)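 Mid-log cells (4–6 h) pelleted, washed and resuspended (~10^8 CFU/mL) in PBS for S. aureus, or in 5 mM HEPES, 5 mM glucose and 100 mM KCl (1:1:1) for E. coli. Preloaded with diSC35 (10 µM, 50 µL), 30 min for S. aureus and 40 min plus EDTA (200 µM, 50 µL) for E. coli. Baseline read 8 min (ex 622/em 670 nm), then compound added to 20 µg/mL final and read every 2 min for 12 min. Water control.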

[35] = tested on: Klebsiella pneumoniae; experiment: Antibacterial activity against carbapenemase-producing Klebsiella pneumoniae isolate K3 after 16 to 20 hrs by broth microdilution method; type: functional; method in brief: as §1
[36] = tested on: Staphylococcus aureus; experiment: Antibacterial activity against methicillin-resistant Staphylococcus aureus isolate M6 after 16 to 20 hrs by broth microdilution method; type: functional; method in brief: as §2
[37] = tested on: Klebsiella pneumoniae; experiment: Antibacterial activity against carbapenemase-producing Klebsiella pneumoniae isolate K6 after 16 to 20 hrs by broth microdilution method; type: functional; method in brief: as §1
[38] = tested on: Staphylococcus aureus; experiment: Antibacterial activity against methicillin-resistant Staphylococcus aureus isolate M5 after 16 to 20 hrs by broth microdilution method; type: functional; method in brief: as §2
[39] = tested on: Enterobacteriaceae; experiment: Antibacterial activity against NDM-1-producing Enterobacteriaceae isolate N3 after 16 to 20 hrs by broth microdilution method; type: functional; method in brief: as §1
[40] = tested on: Escherichia coli; experiment: Antibacterial activity against Escherichia coli ATCC 25922 after 16 to 20 hrs by broth microdilution method; type: functional; method in brief: as §1
[41] = tested on: Escherichia coli; experiment: Induction of cytoplasmic membrane depolarization in Escherichia coli ATCC 25922 at 20 ug/ml measured every 2 mins for 12 mins by diSC35 staining based fluorescence assay; type: functional, organism-based; method in brief: as §4
[42] = tested on: Enterococcus faecalis; experiment: Antibacterial activity against Enterococcus faecalis after 16 to 20 hrs by broth microdilution method; type: functional; method in brief: as §1
[43] = tested on: Staphylococcus aureus; experiment: Antibacterial activity against methicillin-resistant Staphylococcus aureus isolate M3 after 16 to 20 hrs by broth microdilution method; type: functional; method in brief: as §2

Compound: CCCCCCCCN(CCCCCCCC)C(=O)[C@@H](N)C(C)O.Cl (stereo partly specified)
- Activity [1]: Active
- MIC [2]: 64 µg/mL
- MIC [3]: 8 µg/mL
- MIC [4]: 64 µg/mL
- MIC [5]: 8 µg/mL
- Activity [6]: Active
- MIC [7]: 8 µg/mL
- MIC [8]: > 64 µg/mL
- MIC [9]: 64 µg/mL
- HC50 at 1 h [10]: 268 µg/mL
- MIC [11]: > 64 µg/mL
- MIC [12]: 64 µg/mL
- MIC [13]: 64 µg/mL
- MIC [14]: 64 µg/mL
- MIC [15]: 64 µg/mL
- MIC [16]: > 64 µg/mL
- MIC [17]: 8 µg/mL
- MIC [18]: > 64 µg/mL
- MIC [19]: 8 µg/mL
- MIC [20]: 64 µg/mL
- MIC [21]: 64 µg/mL
- MIC [22]: > 64 µg/mL
- MIC [23]: 64 µg/mL
- MIC [24]: 4 µg/mL
- MIC [25]: 8 µg/mL
- MIC [26]: 64 µg/mL
- MIC [27]: 64 µg/mL
- MIC [28]: > 64 µg/mL
- Activity [29]: Active
- MIC [30]: 4 µg/mL
- MIC [31]: > 64 µg/mL
- MIC [32]: 64 µg/mL
- MIC [33]: 4 µg/mL
- Activity [34]: Active
- MIC [35]: 64 µg/mL
- MIC [36]: 8 µg/mL
- MIC [37]: 64 µg/mL
- MIC [38]: 8 µg/mL
- MIC [39]: 64 µg/mL
- MIC [40]: 16 µg/mL
- Activity [41]: Active
- MIC [42]: 8 µg/mL
- MIC [43]: 4 µg/mL

Compound: CCCCCCCN(CCCCCCC)C(=O)[C@@H](N)CCCCN.Cl.Cl
- Activity [1]: Active
- MIC [2]: 16 µg/mL
- MIC [3]: 8 µg/mL
- MIC [4]: 16 µg/mL
- MIC [5]: 4 µg/mL
- Activity [6]: Active
- MIC [7]: 4 µg/mL
- MIC [8]: 32 µg/mL
- MIC [9]: 16 µg/mL
- HC50 at 1 h [10]: 434 µg/mL
- MIC [11]: 32 µg/mL
- MIC [12]: 32 µg/mL
- MIC [13]: 16 µg/mL
- MIC [14]: 16 µg/mL
- MIC [15]: 16 µg/mL
- MIC [16]: 16 µg/mL
- MIC [17]: 4 µg/mL
- MIC [18]: 16 µg/mL
- MIC [19]: 8 µg/mL
- MIC [20]: 16 µg/mL
- MIC [21]: 16 µg/mL
- MIC [22]: 32 µg/mL
- MIC [23]: 16 µg/mL
- MIC [24]: 16 µg/mL
- MIC [25]: 4 µg/mL
- MIC [26]: 16 µg/mL
- MIC [27]: 16 µg/mL
- MIC [28]: 32 µg/mL
- Activity [29]: Active
- MIC [30]: 8 µg/mL
- MIC [31]: 16 µg/mL
- MIC [32]: 16 µg/mL
- MIC [33]: 16 µg/mL
- Activity [34]: Active
- MIC [35]: 16 µg/mL
- MIC [36]: 4 µg/mL
- MIC [37]: 16 µg/mL
- MIC [38]: 8 µg/mL
- MIC [39]: 32 µg/mL
- MIC [40]: 8 µg/mL
- Activity [41]: Active
- MIC [42]: 8 µg/mL
- MIC [43]: 16 µg/mL
